Assay results: ChEMBL document CHEMBL1127414 (J Med Chem, 1994)
Converted amounts (≈) assume the structure as drawn. The source made the active and inactive calls. The rule behind the calls is not given here.

Tests used:
HepG2 [1] = assay: Concentration required to inhibit cholesterol synthesis in Hep G2 cells relative to control (IC50 of L-694,599); format: functional, Homo sapiens
Outline: (§1)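 Hep G2 cells held 2 days in lipoprotein-depleted FBS to stimulate sterol synthesis, then given inhibitor in serum-free medium for 2 h. 15 μCi [5-3H]mevalonate (0.2 mCi/mmol) added for 1 h. Cells washed and saponified, and radioactivity counted by scintillation.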

Aspergillus fumigatus = assay: Concentration required to inhibit growth of MF 4839 strain of Aspergillus fumigatus; format: functional
Outline: (§2)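 Broth microdilution against a panel of clinically relevant fungal strains. Read-out was the minimum fungicidal concentration in μg/mL.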

Cryptococcus neoformans [2] = assay: Concentration required to inhibit growth of MY 1051 strain of Cryptococcus neoformans; format: functional; outline: as §2
Candida tropicalis = assay: Concentration required to inhibit growth of MY 1012 strain of Candida tropicalis; format: functional; outline: as §2
Squalene synthase [3] = biological target: T1, Squalene synthase (Rattus norvegicus, UniProt Q02769); assay: Tested for inhibition against squalene synthase enzyme in rat liver
T1 sequence (Q02769 whole entry): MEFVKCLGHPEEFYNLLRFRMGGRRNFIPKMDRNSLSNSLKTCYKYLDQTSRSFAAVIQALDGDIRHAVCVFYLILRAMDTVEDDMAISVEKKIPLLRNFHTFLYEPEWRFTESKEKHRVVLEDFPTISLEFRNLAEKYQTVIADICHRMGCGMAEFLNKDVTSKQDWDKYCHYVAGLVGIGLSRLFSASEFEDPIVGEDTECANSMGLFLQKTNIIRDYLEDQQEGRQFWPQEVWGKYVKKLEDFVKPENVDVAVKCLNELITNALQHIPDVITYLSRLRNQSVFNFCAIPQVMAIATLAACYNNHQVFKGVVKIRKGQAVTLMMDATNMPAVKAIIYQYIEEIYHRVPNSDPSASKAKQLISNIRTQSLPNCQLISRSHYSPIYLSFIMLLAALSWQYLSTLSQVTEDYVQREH

Cryptococcus neoformans [4] = assay: Concentration required to inhibit growth of MY 2061 strain of Cryptococcus neoformans; format: functional; outline: as §2
Candida albicans [5] = assay: Concentration required to inhibit growth of MY 1055 strain of Candida albicans; format: functional; outline: as §2
[6] = biological target: T2, Squalene synthase (Rattus norvegicus) (UniProt Q02769); assay: concentration required to inhibit rat liver squalene synthase enzyme relative to control (L-694,599)
T2 sequence (whole entry): T1 sequence (Q02769 whole entry)
Outline: (§3)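 Enzyme from rat liver. […] Inhibitors added in DMSO (0.3% final) as 3-fold serial dilutions, usually up to 30 ng/mL (about 40 nM). IC50 read from % inhibition vs log concentration.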

Candida albicans [7] = assay: Concentration required to inhibit growth of MY 1750 strain of Candida albicans; format: functional; outline: as §2
[8] = test system: squalene synthase (Saccharomyces cerevisiae); assay: compound required to inhibit 50% activity of yeast squalene synthase enzyme relative to control (L-694,599).
Trichophyton benhamiae = assay: Concentration required to inhibit growth of MF 4864 strain of Trichophyton mentagrophytes; format: functional, Arthroderma benhamiae; outline: as §2
Mus musculus [9] = assay: Tested for its ability to inhibit the incorporation of [5-3H]-mevalonolactone into cholesterol by in vivo mouse assay by peroral administration at a dose of 40 mg/kg; format: functional; conditions: route oral
Outline: (§4)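 Female Swiss Webster mice (~25 g), six per group, dosed po by gavage with inhibitor suspended in 5% emulphor. 30 min later, 0.5 μCi/mouse [5-3H]mevalonolactone in saline given sc. Livers removed 30 min after that and saponified in KOH/EtOH overnight at 55 °C, then petroleum-ether extracted. Nonsaponifiable dpm counted. Compounds first tested at a single dose (typically 12 or 24 mg/kg).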

Candida parapsilosis = assay: Concentration required to inhibit growth of MY 1010 strain of Candida parapsilosis; format: functional; conditions: Lodderomyces parapsilosis; outline: as §2
HepG2 [10] = assay: Concentration required to inhibit cholesterol synthesis in Hep G2 cells; format: functional, cell-based; conditions: Homo sapiens; outline: as §1
Mus musculus [11] = assay: Tested for its ability to inhibit the incorporation of [5-3H]-mevalonolactone into cholesterol by in vivo mouse assay by peroral administration at dose 100 mg/kg; format: functional; conditions: route oral; outline: as §4
Mus musculus [12] = assay: Tested for its ability to inhibit the incorporation of [5-3H]-mevalonolactone into cholesterol by in vivo mouse assay by peroral administration not active at dose 40 mg/kg; NA = Not active; format: functional, organism-based; design: dose 40 mg/kg; outline: as §4
Mus musculus [13] = assay: Ability to inhibit the incorporation of [5-3H]-mevalonolactone into cholesterol by in vivo mouse assay by peroral administration at a dose of 24 mg/kg; format: functional; conditions: route oral; outline: as §4
Squalene synthase [14] = biological target: T1, Squalene synthase; assay: Concentration required for inhibition of rat liver squalene synthase enzyme at 161 nM; Not active
[15] = biological target: T2, Squalene synthase (Rattus norvegicus); assay: Concentration required to inhibit rat liver squalene synthase enzyme relative to control (L-694,599); outline: as §3
HepG2 [16] = assay: Concentration of compound required to inhibit cholesterol synthesis in Hep G2 cells relative to control (IC50 of L-694,599); format: functional, Homo sapiens; outline: as §1
[17] = test system: squalene synthase (Saccharomyces cerevisiae); assay: Compound required to inhibit 50% activity of yeast squalene synthase enzyme relative to control (L-694,599)

| IC50 (Squalene synthase [3]) | IC50 (HepG2 [10]) | SMILES | Relative activity (HepG2 [1]) | MFC (Aspergillus fumigatus) | MFC (Cryptococcus neoformans [2]) | MFC (Candida tropicalis) | MFC (Cryptococcus neoformans [4]) | MFC (Candida albicans [5]) | MFC (Candida albicans [7]) | MFC (Trichophyton benhamiae) | inhibition in vivo at 40 mg/kg (Mus musculus [9]) | MFC (Candida parapsilosis) | other results |
| --- | --- | --- | --- | --- | --- | --- | --- | --- | --- | --- | --- | --- | --- |
| 0.12 nM | 1600 nM | C=C(CCC12OC(C(=O)O)C(O)(C(=O)O)C(C(=O)O)(O1)[C@H](OCCCCCCCCCCCC)[C@H]2O)[C@@H](OC(C)=O)[C@H](C)Cc1ccccc1 (stereo partly drawn) | 5.62 | 0.5 µg/mL (≈ 0.707 µM) | 0.5 µg/mL (≈ 0.707 µM) | 64 µg/mL (≈ 90.5 µM) | 0.12 µg/mL (≈ 0.17 µM) | 4 µg/mL (≈ 5.66 µM) | 32 µg/mL (≈ 45.3 µM) | 1 µg/mL (≈ 1.41 µM) | 26% | 8 µg/mL (≈ 11.3 µM) | Relative activity [6]: 2.5; Relative activity [8]: 9.26 |
| 0.04 nM | 2400 nM | C=C(CCC12OC(C(=O)O)C(O)(C(=O)O)C(C(=O)O)(O1)[C@H](OC(=O)OCCCCCCCCCCCOc1ccccc1)[C@H]2O)[C@@H](OC(C)=O)[C@H](C)Cc1ccccc1 (stereo partly drawn) | 3.46 | 0.15 µg/mL (≈ 0.181 µM) | 8 µg/mL (≈ 9.65 µM) | 0.5 µg/mL (≈ 0.603 µM) | 16 µg/mL (≈ 19.3 µM) | > 128 µg/mL | 0.5 µg/mL (≈ 0.603 µM) |  | 12% | 4 µg/mL (≈ 4.83 µM) | Relative activity [6]: 3; Relative activity [8]: 6.07 |
|  | 6000 nM | C=C(CCC12OC(C(=O)O)C(O)(C(=O)O)C(C(=O)O)(O1)[C@H](OC(=O)/C=C/[C@@H](C)C[C@@H](C)CC)[C@H]2O)[C@@H](OC(C)=O)[C@H](C)Cc1ccccc1 (stereo partly drawn) [ZARAGOZIC ACID A] |  | 32 µg/mL (≈ 46.3 µM) | 1 µg/mL (≈ 1.45 µM) | 2 µg/mL (≈ 2.9 µM) | 1 µg/mL (≈ 1.45 µM) | 16 µg/mL (≈ 23.2 µM) | 8 µg/mL (≈ 11.6 µM) | 4 µg/mL (≈ 5.79 µM) |  | 8 µg/mL (≈ 11.6 µM) | inhibition in vivo at 100 mg/kg (Mus musculus [11]): 50%; inhibition (Mus musculus [12]): inactive |
|  | 2400 nM | C=C(CCC12OC(C(=O)O)C(O)(C(=O)O)C(C(=O)O)(O1)[C@H](OC(=O)OCCCCCCCCCC)[C@H]2O)[C@@H](OC(C)=O)[C@H](C)Cc1ccccc1 (stereo partly drawn) |  | 2 µg/mL (≈ 2.77 µM) | 8 µg/mL (≈ 11.1 µM) | 2 µg/mL (≈ 2.77 µM) | 0.25 µg/mL (≈ 0.346 µM) | 8 µg/mL (≈ 11.1 µM) | 16 µg/mL (≈ 22.1 µM) | < 0.06 µg/mL |  | 2 µg/mL (≈ 2.77 µM) | inhibition in vivo at 24 mg/kg (Mus musculus [13]): 28% |
|  |  | C=C(CCC12OC(C(=O)O)C(OCCC)(C(=O)O)C(C(=O)O)(O1)[C@H](O)[C@H]2O)[C@@H](OC(C)=O)[C@H](C)Cc1ccccc1 (stereo partly drawn) |  |  |  |  |  |  |  |  |  |  | IC50 (Squalene synthase [14]): Not Active |
| 0.66 nM | 9600 nM | C=C(CCC12OC(C(=O)O)C(O)(C(=O)O)C(C(=O)O)(O1)[C@H](OC(=O)CCCCCCC)[C@H]2O)[C@@H](OC(C)=O)[C@H](C)Cc1ccccc1 (stereo partly drawn) |  |  |  |  |  |  |  |  |  |  | Relative activity [15]: 0.17; Relative activity (HepG2 [16]): 0.57 |
| 0.8 nM | 1700 nM | C=C(CCC12OC(C(=O)O)C(O)(C(=O)O)C(C(=O)O)(O1)[C@H](OC(=O)CCCCCCCCCCC)[C@H]2O)[C@@H](OC(C)=O)[C@H](C)Cc1ccccc1 (stereo partly drawn) | 3.24 | 8 µg/mL (≈ 11.1 µM) | 2 µg/mL (≈ 2.77 µM) | 8 µg/mL (≈ 11.1 µM) | 0.12 µg/mL (≈ 0.166 µM) | 4 µg/mL (≈ 5.55 µM) | 8 µg/mL (≈ 11.1 µM) | 4 µg/mL (≈ 5.55 µM) | 20% | 8 µg/mL (≈ 11.1 µM) | Relative activity [15]: 0.29; Relative activity [17]: 3.13 |
|  |  | C=C(CCC12OC(C(=O)O)C(OCCC)(C(=O)O)C(C(=O)O)(O1)[C@H](OCCC)[C@H]2O)[C@@H](OC(C)=O)[C@H](C)Cc1ccccc1 (stereo partly drawn) |  |  |  |  |  |  |  |  |  |  | IC50 (Squalene synthase [14]): Not Active |
